What is called GI50 is the concentration at which growth is held to half of that of the control. A high value points to lower sensitivity of the cells. A word on the TGI: it is the concentration at which net growth stops.

The test system of test [1] is Tumor Cell line. Nature of the test: Tested for in vitro inhibitory activity against drug concentration causing 50% cell death inhibition in 56 human tumor cell lines derived from colon cancer in test 4; log10 LC50. The test is classed as functional. The conditions noted are these: read-out: Log LC50 (the source's name) (converted). Put shortly: (§1)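 NCI 56-line human tumour panel screen. Cells were seeded in 96-well plates on day 0, mostly at 20 000 cells/well, and preincubated 24 h without drug. Drug was then added at five 10-fold dilutions for a further 48 h. Cells were fixed in situ and stained with SRB, and bound dye was read spectrophotometrically. GI50, TGI (0% growth) and LC50 (−50% growth) were taken versus control. Values are mean-graph midpoints (log10) per test.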

Test [2] concerns Tumor Cell line. Briefly: Tested for in vitro inhibitory activity against drug concentration causing 50% cell death inhibition in 56 human tumor cell lines derived from leukemia in test 1; log10 LC50. The note with it: read-out: Log LC50 (the source's name) (converted). The test is classed as functional. Put shortly: as §1
The test system of test [3] is Tumor Cell line. Briefly: Tested for in vitro inhibitory activity against drug concentration causing 50% cell death inhibition in 56 human tumor cell lines derived from leukemia in test 9; log10 LC50. Format: functional. The conditions noted are these: read-out: Log LC50 (the source's name) (converted). Put shortly: as §1
The test system of test [4] is Tumor Cell line. Briefly: Tested for in vitro inhibitory activity against drug concentration causing 50% cell death inhibition in 56 human tumor cell lines derived from small cell lung cancer in test 3; log10 LC50. The test is classed as functional. The note with it: read-out: Log LC50 (the source's name) (converted). Put shortly: as §1
In test [5] the test system is Tumor Cell line. Briefly: Tested for in vitro inhibitory activity against drug concentration causing 50% cell death inhibition in 56 human tumor cell lines derived from CNS cancer in test 5; log10 LC50. The test is classed as functional. The conditions noted are these: read-out: Log LC50 (the source's name) (converted). Put shortly: as §1
Test [6] has as its system Tumor Cell line. Briefly: Tested for in vitro inhibitory activity against drug concentration causing 50% cell death inhibition in 56 human tumor cell lines derived from Non small cell lung cancer in test 2; log10 LC50. The test is classed as functional. The conditions noted are these: read-out: Log LC50 (the source's name) (converted). Put shortly: as §1
The test system of test [7] is Tumor Cell line. Nature of the test: Tested for in vitro inhibitory activity against drug concentration causing 50% cell death inhibition in 56 human tumor cell lines derived from Ovarian cancer in test 7; log10 LC50. The note with it: read-out: Log LC50 (the source's name) (converted). The test is classed as functional. Put shortly: as §1
Test [8] concerns Tumor Cell line. Briefly: Tested for in vitro inhibitory activity against drug concentration causing 50% cell death inhibition in 56 human tumor cell lines derived from Renal cancer in test 8; log10 LC50. Format: functional. The note with it: read-out: Log LC50 (the source's name) (converted). In outline:
as §1

In test [9] the test system is Tumor Cell line. Briefly: Tested for in vitro inhibitory activity against drug concentration causing 50% cell growth inhibition in 56 human tumor cell lines derived from Ovarian cancer in test 7; log10 GI50. The test is classed as functional. In outline:
as §1

In test [10] the test system is Tumor Cell line. Nature of the test: Tested for in vitro inhibitory activity against drug concentration causing 50% cell growth inhibition in 56 human tumor cell lines derived from colon cancer in test 4; log10 GI50. The test is classed as functional. Put shortly: as §1
For test [11], the system named is Tumor Cell line. Briefly: Tested for in vitro inhibitory activity against drug concentration causing 50% cell growth inhibition in 56 human tumor cell lines derived from leukemia in test 1; log10 GI50. The test is classed as functional. Put shortly: as §1
Test [12] deals with Tumor Cell line. Nature of the test: Tested for in vitro inhibitory activity against drug concentration causing 50% cell growth inhibition in 56 human tumor cell lines derived from renal cancer in test 8; log10 GI50. The test is classed as functional. Put shortly: as §1
The test system of test [13] is Tumor Cell line. Briefly: Tested for in vitro inhibitory activity against drug concentration causing 50% cell death inhibition in 56 human tumor cell lines derived from Melanoma in test 6; log10 LC50. The test is classed as functional. The conditions noted are these: read-out: Log LC50 (the source's name) (converted). In outline:
as §1

Test [14] has as its system Tumor Cell line. Nature of the test: Tested for in vitro inhibitory activity against drug concentration causing total cell growth inhibition in 56 human tumor cell lines derived from CNS cancer in test 5; log10 TGI50. The conditions noted are these: read-out: Log TGI (converted). Format: functional. In outline: as §1
The test system of test [15] is Tumor Cell line. Nature of the test: Tested for in vitro inhibitory activity against drug concentration causing total cell growth inhibition in 56 human tumor cell lines derived from Melanoma in test 6; log10 TGI50. The note with it: read-out: Log TGI (converted). Format: functional. Put shortly:
as §1

In test [16] the test system is Tumor Cell line. Briefly: Tested for in vitro inhibitory activity against drug concentration causing total cell growth inhibition in 56 human tumor cell lines derived from Non small cell lung cancer in test 2; log10 TGI50. Format: functional. The conditions noted are these: read-out: Log TGI (converted). In outline:
as §1

Test [17] deals with Tumor Cell line. Nature of the test: Tested for in vitro inhibitory activity against drug concentration causing total cell growth inhibition in 56 human tumor cell lines derived from Renal cancer in test 8; log10 TGI50. Format: functional. The note with it: read-out: Log TGI (converted). In outline: as §1
Test [18] has as its system Tumor Cell line. Briefly: Tested for in vitro inhibitory activity against drug concentration causing total cell growth inhibition in 56 human tumor cell lines derived from leukemia in test 1; log10 TGI50. Format: functional. The note with it: read-out: Log TGI (converted). Put shortly: as §1
In test [19] the test system is Tumor Cell line. Nature of the test: Tested for in vitro inhibitory activity against drug concentration causing total cell growth inhibition in 56 human tumor cell lines derived from ovarian cancer in test 7; log10 TGI50. Format: functional. The note with it: read-out: Log TGI (converted). In outline:
as §1

Test [20] relates to Tumor Cell line. Nature of the test: Tested for in vitro inhibitory activity against drug concentration causing total cell growth inhibition in 56 human tumor cell lines derived from small-cell-lung cancer in test 3; log10 TGI50. The test is classed as functional. The note with it: read-out: Log TGI (converted). Put shortly:
as §1

Test [21] deals with Tumor Cell line. Nature of the test: Tested for in vitro inhibitory activity against drug concentration causing 50% cell growth inhibition in 56 human tumor cell lines derived from CNS cancer in test 5; log10 GI50. Format: functional. In outline:
as §1

In test [22] the test system is Tumor Cell line. Briefly: Tested for in vitro inhibitory activity against drug concentration causing 50% cell growth inhibition in 56 human tumor cell lines derived from Melanoma in test 6; log10 GI50. Format: functional. Put shortly: as §1
Another test is filed under the species Homo sapiens. Nature of the test: Tested for in vitro inhibitory activity against drug concentration causing 50% cell growth inhibition in 56 human tumor cell lines derived from Non-small-cell lung cancer in test 2; log10 GI50. The test is classed as functional. In outline: as §1
The subject of test [23] is Tumor Cell line. Nature of the test: Tested for in vitro inhibitory activity against drug concentration causing total cell growth inhibition in 56 human tumor cell lines derived from leukemia in test 9; log10 TGI50. The test is classed as functional. The note with it: read-out: Log TGI (converted). Put shortly: as §1
Test [24] concerns Tumor Cell line. Briefly: Tested for in vitro inhibitory activity against drug concentration causing 50% cell growth inhibition in 56 human tumor cell lines derived from small-cell-lung cancer in test 3; log10 GI50. The test is classed as functional. In outline: as §1
The subject of test [25] is Tumor Cell line. Briefly: Tested for in vitro inhibitory activity against drug concentration causing 50% cell growth inhibition in 56 human tumor cell lines derived from leukemia in test 9; log10 GI50. Format: functional. In outline:
as §1

The subject of test [26] is Tumor Cell line. Briefly: Tested for in vitro inhibitory activity against drug concentration causing total cell growth inhibition in 56 human tumor cell lines derived from colon cancer in test 4. The note with it: read-out: Log TGI (converted). The test is classed as functional. Put shortly:
as §1

Test [27] has as its system Tumor Cell line. Briefly: Tested for in vitro inhibitory activity against drug concentration causing 50% cell growth inhibition in 56 human tumor cell lines derived from leukemia; log10 GI50. The test is classed as functional. In outline: (§2)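 NCI screen: cells plated on day 0 (mostly 20 000 cells/well) and preincubated drug-free for 24 h. Drug then added at five 10-fold dilutions for 48 h. Cells were fixed in situ, stained with sulforhodamine B, and the solubilized bound dye read spectrophotometrically. GI50, the concentration giving 50% growth inhibition versus control, was taken from dose-response curves.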

For a further test, the system named is P388. Nature of the test: Tested for in vitro inhibitory activity against drug concentration causing 50% cell growth inhibition in P388/ADR cell lines; log10 GI50. Format: functional, Homo sapiens. The conditions noted are these: Mus musculus. In outline: as §2

In the case of `COc1cc([C@@H]2c3cc4c(cc3[C@@H](Nc3ccc(F)cc3)[C@H]3COC(=O)[C@H]23)OCO4)cc(OC)c1O`, the CC50 in the test on Tumor Cell line [1] is 1000 nM; with Tumor Cell line [2], 61700 nM; with Tumor Cell line [3], 61700 nM; in the test with Tumor Cell line [4], 61700 nM; with Tumor Cell line [5], 63100 nM; in the test with Tumor Cell line [6], 66100 nM. For the same compound, the figures for the CC50 in the test with Tumor Cell line [7], with Tumor Cell line [8] and in the test on Tumor Cell line [13] were 79400 nM, 1000 nM and 1000 nM, respectively. In addition, the GI50 in the test with Tumor Cell line [9] is 871 nM; in the test with Tumor Cell line [10], 708 nM; in the test with Tumor Cell line [11], 1100 nM; with Tumor Cell line [12], 646 nM; in the test with Tumor Cell line [21] it was 1350 nM; with Tumor Cell line [22] it was 661 nM. Further, the GI50 in the test listed under Homo sapiens was 813 nM; in the test with Tumor Cell line [24], 1410 nM; in the test with Tumor Cell line [25], 813 nM. Also, the TGI with Tumor Cell line [14] was 11000 nM; with Tumor Cell line [15] it was 977 nM; in the test on Tumor Cell line [16], 12300 nM; in the test on Tumor Cell line [17], 977 nM; in the test with Tumor Cell line [18], 9770 nM; with Tumor Cell line [19], 12000 nM. For the same compound, the TGI is 9550 nM in the test with Tumor Cell line [20], 8710 nM with Tumor Cell line [23] and 1000 nM with Tumor Cell line [26].
Turning to `COc1cc([C@@H]2c3cc4c(cc3[C@@H](O[C@@H]3O[C@@H]5CO[C@@H](C)O[C@H]5[C@H](O)[C@H]3O)[C@H]3COC(=O)[C@H]23)OCO4)cc(OC)c1O` [ETOPOSIDE], the GI50 is 83200 nM with Tumor Cell line [27] and 63100 nM in the test with P388.

Values taken from ChEMBL document CHEMBL1127509, “Antitumor agents. 152. In vitro inhibitory activity of etoposide derivative NPF against human tumor cell lines and a study of its conformation by X-ray crystallography, molecular modeling, and NMR spectroscopy” (1994).
